# Measured values taken from ChEMBL document CHEMBL4428057, “Discovery, Synthesis, and Evaluation of 2,4-Diaminoquinazolines as a Novel Class of Pancreatic β-Cell-Protective Agents against Endoplasmic Reticulum (ER) Stress” (J Med Chem, 2016).
# Active and inactive are the calls of the source. The calls are words filed in the database; no cut-off is given here.
# Experiments:
# Pancreatic beta cell = assay: Decrease in tunicamycin induced apoptosis in human Beta cells assessed as […] insulin cells level at 10 uM after 48 hrs by TUNEL staining based confocal microscopy (reference value: 15%); type: functional; design: scale not given: the % may be the effect or the level left
# INS1 [1] = assay: Protection against tunicamycin induced endoplasmic reticulum stress in rat INS-1 cells assessed as increase in cell viability after 3 days by CellTiter-Glo assay relative to control; type: functional
# Summary of the method: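 INS-1 cells at 3×10^3/well (384-well) co-treated with Tm 0.1 µg/mL and compound for 72 h; CellTiter-Glo ATP luminescence. Activity is % rescue, with Tm alone = 0% and DMSO without Tm = 100%. EC50 from ten 2-fold serial dilutions by curve fit; triplicate.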
# INS1 [2] = assay: Protection against tunicamycin induced endoplasmic reticulum stress in rat INS-1 cells assessed as increase in cell viability at 20 uM after 24 hrs by live-cell phase-contrast image analysis; type: functional, cell-based
# Summary of the method: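 INS-1 cells treated with or without Tm 0.1 µg/mL in the presence of compound 20 µM or DMSO for 24 h; live-cell phase-contrast images acquired at 10× magnification.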
# Rattus norvegicus = species: Rattus norvegicus; assay: Inhibition of IRE1alpha in rat INS-1 cells assessed as suppression of tunicamycin induced spliced XBP1 mRNA levels at 20 uM after 4 to 24 hrs in by qRT-PCR method; type: cell-based
# Summary of the method: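 Spliced XBP1 mRNA in INS-1 cells (4×10^5/well, 6-well plates) measured by qRT-PCR with splicing-specific primers after Tm 0.1 µg/mL ± compound 20 µM or DMSO for the indicated times. Expressed as fold-increase over untreated control; 3 replicate wells, representative of 3 experiments, SD.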
# [3] = target: T1, Cyclic AMP-dependent transcription factor ATF-6 alpha (Rattus norvegicus) (UniProt G3V909); assay: Inhibition of ATF6 in rat INS-1 cells assessed as suppression of tunicamycin induced GRP94 mRNA levels at 20 uM after 4 to 24 hrs by qRT-PCR method; type: cell-based
# T1 sequence (whole entry): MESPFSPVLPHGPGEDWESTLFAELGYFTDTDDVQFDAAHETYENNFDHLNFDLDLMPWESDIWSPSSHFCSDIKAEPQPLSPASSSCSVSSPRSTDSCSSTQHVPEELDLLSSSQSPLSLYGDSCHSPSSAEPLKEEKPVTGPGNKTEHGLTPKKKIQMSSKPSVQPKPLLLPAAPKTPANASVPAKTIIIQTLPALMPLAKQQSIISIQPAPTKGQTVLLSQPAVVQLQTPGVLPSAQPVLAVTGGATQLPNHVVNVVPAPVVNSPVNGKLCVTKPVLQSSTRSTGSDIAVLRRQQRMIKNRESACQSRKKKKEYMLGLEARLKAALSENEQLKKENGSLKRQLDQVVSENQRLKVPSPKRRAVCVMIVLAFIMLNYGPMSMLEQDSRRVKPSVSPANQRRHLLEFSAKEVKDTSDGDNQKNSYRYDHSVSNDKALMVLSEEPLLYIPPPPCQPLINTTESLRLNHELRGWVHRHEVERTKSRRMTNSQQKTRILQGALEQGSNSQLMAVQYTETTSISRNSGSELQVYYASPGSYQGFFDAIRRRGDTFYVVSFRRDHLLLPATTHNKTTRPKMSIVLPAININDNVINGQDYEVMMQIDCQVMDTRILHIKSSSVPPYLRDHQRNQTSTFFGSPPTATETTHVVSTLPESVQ
# Summary of the method: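 INS-1 cells seeded at 4×10^5/well in 6-well plates, given Tm 0.1 µg/mL ± compound 20 µM or DMSO for the indicated times. Bip or GRP94 mRNA measured by qRT-PCR, expressed as fold-increase over untreated control. Means of 3 replicate wells, representative of 3 independent experiments.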
# INS1 [4] = assay: Protection against BFA induced endoplasmic reticulum stress in rat INS-1 cells assessed as increase in cell viability at 20 uM after 72 hrs by CellTiter-Glo assay; type: functional, cell-based
# Summary of the method: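 INS-1 cells at 3×10^3/well (384-well) treated with brefeldin A 0.2 µg/mL ± compound 20 µM or DMSO for 72 h. Viability read as intracellular ATP by CellTiter-Glo luminescence. Means of 3 replicate wells, representative of 3 independent experiments; SD.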
smiles,measurement,setting,value
COc1ccc(CNc2nc(N3CCCCC3CO)nc3ccccc23)cc1 (racemic),Activity,Pancreatic beta cell,3.5%
same,%max,INS1 [1],80.4%
same,Activity,INS1 [2],Active
same,inhibition,Rattus norvegicus,Active
same,inhibition,[3],Active
same,Activity,INS1 [4],Active
